The results in this text go back to ChEMBL document CHEMBL1143393, “Indene-based scaffolds. 2. An indole-indene switch: discovery of novel indenylsulfonamides as 5-HT6 serotonin receptor agonists” (J Med Chem, 2009).

The target of test [1] is T1, 5-hydroxytryptamine receptor 6 (Homo sapiens, UniProt P50406). Kind of test: Displacement of [3H]LSD from human 5HT6 receptor expressed in HEK293 cells at 100 uM by liquid scintillation counting. It is filed as cell-based. In general terms: Loss of bound radioactivity is the signal in a displacement assay; it reports binding, not function.
Test [2] has as its target T1, 5-hydroxytryptamine receptor 6. Kind of test: Agonist activity at human 5HT6 receptor expressed in HEK293F cells assessed as stimulation of cAMP level after 30 mins by HTRF assay […]. It is filed as functional, cell-based. An outline of the steps: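 HEK293F cells stably expressing human 5-HT6 were held overnight in serum-free medium, then 20000 cells/well were placed in Ham's F12 with 1 mM IBMX and 20 µM pargyline. Compound or vehicle was added for 30 min at 37 °C. Results were given as Emax and EC50.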

In test [3] the target is T2, Alpha-2A adrenergic receptor (Homo sapiens, UniProt P08913).
T2 sequence (P08913 whole entry): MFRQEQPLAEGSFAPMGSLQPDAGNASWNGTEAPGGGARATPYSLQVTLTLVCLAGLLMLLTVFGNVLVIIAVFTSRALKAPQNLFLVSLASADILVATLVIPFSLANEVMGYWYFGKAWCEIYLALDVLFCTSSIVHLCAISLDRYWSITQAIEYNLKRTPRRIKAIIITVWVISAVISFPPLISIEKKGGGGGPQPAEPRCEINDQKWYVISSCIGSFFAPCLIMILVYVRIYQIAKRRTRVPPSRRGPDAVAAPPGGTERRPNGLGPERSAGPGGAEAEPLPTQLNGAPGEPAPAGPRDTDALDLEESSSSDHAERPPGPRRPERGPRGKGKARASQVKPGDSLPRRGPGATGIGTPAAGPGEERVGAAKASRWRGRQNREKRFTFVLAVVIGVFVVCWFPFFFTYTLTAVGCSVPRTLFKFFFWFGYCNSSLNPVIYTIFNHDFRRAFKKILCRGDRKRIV
The test is described as follows: Inhibition of human adrenergic alpha2A receptor.

Test [4] concerns the target T3, 5-hydroxytryptamine receptor 1A (Homo sapiens, UniProt P08908).
T3 sequence (P08908 whole entry): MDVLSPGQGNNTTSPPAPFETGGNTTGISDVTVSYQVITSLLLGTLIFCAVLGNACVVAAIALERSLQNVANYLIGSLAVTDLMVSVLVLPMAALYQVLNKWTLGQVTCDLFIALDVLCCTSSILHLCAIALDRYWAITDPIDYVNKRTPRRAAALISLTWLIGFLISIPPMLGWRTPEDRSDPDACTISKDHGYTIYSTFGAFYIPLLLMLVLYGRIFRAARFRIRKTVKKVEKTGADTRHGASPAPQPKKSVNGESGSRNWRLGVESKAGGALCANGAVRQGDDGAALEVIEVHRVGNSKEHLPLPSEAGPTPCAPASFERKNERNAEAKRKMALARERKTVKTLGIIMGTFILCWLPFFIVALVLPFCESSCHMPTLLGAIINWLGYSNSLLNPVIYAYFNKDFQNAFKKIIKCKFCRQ
The test is described as follows: Inhibition of human 5HT1A receptor.

The target in test [5] is T1, 5-hydroxytryptamine receptor 6. The test is described as follows: Displacement of [3H]LSD from human 5HT6 receptor expressed in HEK293 cells at 1 uM by liquid scintillation counting. The class given is cell-based.
Test [6] deals with Sodium-dependent serotonin transporter (Homo sapiens, UniProt P31645). The test is described as follows: Inhibition of human SERT.
For test [7], the target named is T4, 5-hydroxytryptamine receptor 2C (Homo sapiens, UniProt P28335).
T4 sequence (P28335 whole entry): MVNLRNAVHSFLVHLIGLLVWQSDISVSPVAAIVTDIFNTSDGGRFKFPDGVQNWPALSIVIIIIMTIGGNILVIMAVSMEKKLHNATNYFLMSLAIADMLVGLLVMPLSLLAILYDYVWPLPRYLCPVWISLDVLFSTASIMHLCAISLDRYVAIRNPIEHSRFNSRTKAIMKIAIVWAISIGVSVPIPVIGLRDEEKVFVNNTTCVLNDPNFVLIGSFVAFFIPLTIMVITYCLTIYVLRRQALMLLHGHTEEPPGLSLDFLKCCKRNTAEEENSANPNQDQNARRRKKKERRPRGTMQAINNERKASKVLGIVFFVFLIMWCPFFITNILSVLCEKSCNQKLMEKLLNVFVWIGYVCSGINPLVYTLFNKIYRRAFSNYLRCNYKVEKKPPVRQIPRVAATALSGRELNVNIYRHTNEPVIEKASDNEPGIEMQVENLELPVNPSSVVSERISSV
The test is described as follows: Inhibition of human 5HT2C receptor.

Test [8] has as its target T5, Adrenergic receptor alpha-1 (Rattus norvegicus, UniProt P15823+P23944+P43140).
T5 sequence (P15823 whole entry): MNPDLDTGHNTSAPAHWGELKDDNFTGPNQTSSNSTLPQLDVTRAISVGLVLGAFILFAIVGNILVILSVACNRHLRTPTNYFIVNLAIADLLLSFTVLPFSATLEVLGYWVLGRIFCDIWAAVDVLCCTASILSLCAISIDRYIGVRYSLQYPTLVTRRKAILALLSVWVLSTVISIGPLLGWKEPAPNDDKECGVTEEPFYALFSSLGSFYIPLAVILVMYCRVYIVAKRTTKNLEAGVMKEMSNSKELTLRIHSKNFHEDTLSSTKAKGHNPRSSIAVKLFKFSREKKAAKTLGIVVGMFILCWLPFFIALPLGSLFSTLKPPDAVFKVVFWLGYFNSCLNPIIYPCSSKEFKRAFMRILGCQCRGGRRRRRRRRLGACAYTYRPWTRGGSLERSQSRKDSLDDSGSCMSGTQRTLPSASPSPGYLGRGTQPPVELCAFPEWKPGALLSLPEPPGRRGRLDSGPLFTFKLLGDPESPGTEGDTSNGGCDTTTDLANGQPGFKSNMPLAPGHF
T5 sequence (P23944 whole entry): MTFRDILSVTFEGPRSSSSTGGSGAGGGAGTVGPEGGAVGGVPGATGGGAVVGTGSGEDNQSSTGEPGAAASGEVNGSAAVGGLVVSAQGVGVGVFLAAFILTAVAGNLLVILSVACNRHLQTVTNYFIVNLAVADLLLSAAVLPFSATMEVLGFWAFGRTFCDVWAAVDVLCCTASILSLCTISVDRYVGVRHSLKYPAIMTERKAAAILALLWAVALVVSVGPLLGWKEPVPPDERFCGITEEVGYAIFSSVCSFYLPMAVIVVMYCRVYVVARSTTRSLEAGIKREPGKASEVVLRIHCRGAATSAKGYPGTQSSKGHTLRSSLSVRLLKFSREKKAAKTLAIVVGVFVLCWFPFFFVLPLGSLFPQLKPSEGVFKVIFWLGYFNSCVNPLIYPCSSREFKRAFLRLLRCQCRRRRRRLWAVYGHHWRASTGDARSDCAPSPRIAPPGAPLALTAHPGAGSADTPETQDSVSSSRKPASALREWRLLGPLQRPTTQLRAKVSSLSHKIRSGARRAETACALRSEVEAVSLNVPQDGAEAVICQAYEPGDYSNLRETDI
T5 sequence (P43140 whole entry): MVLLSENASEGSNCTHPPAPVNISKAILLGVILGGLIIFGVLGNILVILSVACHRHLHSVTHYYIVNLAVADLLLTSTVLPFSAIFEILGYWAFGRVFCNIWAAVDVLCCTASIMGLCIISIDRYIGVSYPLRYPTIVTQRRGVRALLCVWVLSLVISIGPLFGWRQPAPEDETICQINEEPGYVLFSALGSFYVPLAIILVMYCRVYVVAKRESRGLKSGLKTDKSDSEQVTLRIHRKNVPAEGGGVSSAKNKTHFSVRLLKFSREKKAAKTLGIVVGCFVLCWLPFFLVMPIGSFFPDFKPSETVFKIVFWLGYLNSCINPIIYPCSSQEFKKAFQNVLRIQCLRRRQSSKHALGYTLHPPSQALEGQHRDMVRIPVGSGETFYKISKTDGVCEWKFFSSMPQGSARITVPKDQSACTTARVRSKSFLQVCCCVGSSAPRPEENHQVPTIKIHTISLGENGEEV
Kind of test: Inhibition of rat adrenergic alpha1 receptor.

For test [9], the target named is T1, 5-hydroxytryptamine receptor 6. The test is described as follows: Displacement of [3H]LSD from human 5HT6 receptor expressed in HEK293 cells by liquid scintillation counting. It is filed as cell-based. An outline of the steps: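 Bound ligand was collected on polyethylenimine-pretreated glass fiber filters, washed with 50 mM Tris-Cl pH 7.4, and counted by liquid scintillation. Nonspecific binding was defined with 100 µM serotonin. Triplicate points. IC50 came from linear regression, and Ki was derived by Cheng-Prusoff.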

T1 sequence (P50406 whole entry): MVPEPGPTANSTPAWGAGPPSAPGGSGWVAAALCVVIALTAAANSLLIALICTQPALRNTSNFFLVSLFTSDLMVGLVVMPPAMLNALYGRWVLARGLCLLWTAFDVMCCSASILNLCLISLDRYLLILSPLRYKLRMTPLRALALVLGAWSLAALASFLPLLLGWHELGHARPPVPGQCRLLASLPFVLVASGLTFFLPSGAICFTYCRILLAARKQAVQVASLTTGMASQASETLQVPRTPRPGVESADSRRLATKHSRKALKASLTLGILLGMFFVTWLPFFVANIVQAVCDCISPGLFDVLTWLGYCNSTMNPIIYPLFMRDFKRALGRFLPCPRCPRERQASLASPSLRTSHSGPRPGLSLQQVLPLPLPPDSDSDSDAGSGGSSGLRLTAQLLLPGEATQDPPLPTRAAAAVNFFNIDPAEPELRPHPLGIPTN
Sodium-dependent serotonin transporter, sequence (P31645 whole entry): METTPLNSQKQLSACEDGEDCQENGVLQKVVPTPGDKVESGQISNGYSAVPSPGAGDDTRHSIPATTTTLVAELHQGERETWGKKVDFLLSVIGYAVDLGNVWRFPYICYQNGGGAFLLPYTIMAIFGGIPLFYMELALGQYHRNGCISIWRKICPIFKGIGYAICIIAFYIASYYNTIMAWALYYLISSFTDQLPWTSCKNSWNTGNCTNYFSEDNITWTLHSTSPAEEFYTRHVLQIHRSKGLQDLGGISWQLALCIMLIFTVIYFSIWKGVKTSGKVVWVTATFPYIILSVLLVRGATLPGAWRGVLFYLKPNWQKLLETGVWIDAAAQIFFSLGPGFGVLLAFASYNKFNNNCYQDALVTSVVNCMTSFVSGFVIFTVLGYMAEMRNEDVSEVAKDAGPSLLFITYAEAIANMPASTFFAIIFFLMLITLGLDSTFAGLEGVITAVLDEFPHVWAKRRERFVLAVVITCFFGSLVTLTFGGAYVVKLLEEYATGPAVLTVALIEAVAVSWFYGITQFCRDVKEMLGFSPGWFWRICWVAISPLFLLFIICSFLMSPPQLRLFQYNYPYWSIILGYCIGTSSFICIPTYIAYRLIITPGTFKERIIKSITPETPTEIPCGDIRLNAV

`CC1=C(CCN(C)C)c2cc(NS(=O)(=O)c3ccc(N)cc3)ccc2C1` gave an Activity in test [1] of 4%.
For the molecule `CC1=C(CCN(C)C)c2cc(S(=O)(=O)Nc3cccc4ccccc34)ccc2C1`, in [2], the Emax – broadly, the maximal effect, on the per cent scale that the assay sets – was 95%. For the same molecule, the EC50 in test [2] (read-out: EC50) worked out at 14 nM. The IC50 (commonly the concentration needed to halve the response being measured) in test [3] was 1100 nM; in [4], more than 1000 nM. For the same molecule, in [1], the Activity came to 51%.
As for `CC1=C(CCN(C)C)c2cc(NS(=O)(=O)c3cccc4nsnc34)ccc2C1`, in test [1], the Activity was 16%.
`CC1=C(CCN2CCCC2)c2cc(NS(=O)(=O)c3ccc(N)cc3)ccc2C1` registered an Activity in test [1] of 63%.
`CC1=C(CCN(C)C)c2cc(NS(=O)(=O)c3c(Cl)nc4sccn34)ccc2C1`: the Emax in test [2] is 98%. Moreover, the EC50 in test [2] (read-out: EC50) was determined as 0.9 nM. In test [5], this molecule gave an Activity of 100%. The IC50 was more than 10000 nM in [6]; more than 1000 nM in [3]; more than 1000 nM in test [4]; 1130 nM in test [7]; more than 10000 nM in test [8]. In [9], the affinity, expressed as Ki, was 4.5 nM.
Turning to `CC1=C(CCN2CCCC2)c2cc(NS(=O)(=O)c3c(Cl)nc4sccn34)ccc2C1`, the Emax in [2] was 37%. In test [1], this molecule returned an Activity of 81%. Moreover, the Ki – broadly, a measure of affinity in units of concentration, obtained from inhibition or displacement – in [9] was determined as 17 nM.
In test [1], `CN(C)CCC1=CC(C)(C)c2ccc(NS(=O)(=O)c3c(Cl)nc4sccn34)cc21` displayed an Activity of 24%.
Consider `CC1=C(CCN2CCCC2)c2cc(NS(=O)(=O)c3sc4ccc(Cl)cc4c3C)ccc2C1`, for which the Emax in [2] turned out to be 78%. In [5], this molecule yielded an Activity of 100%.
For `O=S(=O)(Nc1ccc2c(c1)C(CCN1CCCCC1)=CC2)c1c(Cl)nc2sccn12`, in test [2], the Emax was -58%. Besides, in test [1], the Activity amounted to 81%. Further, the Ki in test [9] worked out at 31 nM.
As to `CN(C)CCc1cn(S(=O)(=O)c2ccccc2)c2ccccc12`, the Ki in test [9] stood at 3 nM. That is a single-digit nanomolar value.
As to `CNc1cc(NS(=O)(=O)c2ccc(N)cc2)nc(NC)n1`, in [9], affinity was put at a Ki of 47 nM.
In test [1], `CC1=C(CCN2CCCC2)c2cc(NS(=O)(=O)c3cccc4nsnc34)ccc2C1` showed an Activity of 19%.
The molecule `CCN(c1ccc2c(c1)C(CCN(C)C)=C(C)C2)S(=O)(=O)c1sc(C)c2cc(Cl)ccc12` had an Activity in test [1] of 3%.
`Cc1c(S(=O)(=O)Nc2ccc3c(c2)C(CCN(C)C)=CC3(C)C)sc2ccc(Cl)cc12` gave an Activity in test [1] of 2%.
Take `CN(C)CCc1c[nH]c2ccc(NS(=O)(=O)c3ccc4c(Cl)cccc4c3)cc12`: the Emax in test [2] turned out to be 96%. In [2] (read-out: pEC50 (converted)), the EC50 is 0.295 nM.
For `CC1=C(CCN(C)C)c2cc(NS(=O)(=O)c3ccc4ccccc4c3)ccc2C1`, the Emax in test [2] was 98%. Moreover, the EC50 in test [2] (read-out: EC50) amounted to 3.2 nM. Further, the IC50 in test [3] and in test [4] was more than 1000 nM throughout. The Activity in test [1] stood at 71%.
`CC1=C(CCN(C)C)c2cc(NS(=O)(=O)c3csc4ccccc34)ccc2C1`: in test [2], the Emax stood at 101%. In addition, the EC50 in [2] (read-out: EC50) was determined as 0.3 nM. In addition, the IC50 in test [3] is 700 nM; in test [4], 1140 nM. In test [1], the Activity came to 88%. In addition, in test [9], the affinity, expressed as Ki, was 53 nM.
`CN(C)CCC1=CCc2ccc(NS(=O)(=O)c3c(Cl)nc4sccn34)cc21`: the Emax in [2] is 99%. Moreover, the EC50 in [2] (read-out: EC50) turned out to be 0.3 nM. Also, the IC50 in test [6] was more than 10000 nM; in [3] it was more than 1000 nM; in test [4], more than 1000 nM; in test [7], more than 1000 nM; in test [8], more than 10000 nM. The molecule also had an Activity in [1] of 87%. For the same molecule, the Ki in test [9] was 10 nM.
On to `CC1=C(CCN(C)C)c2cc(NS(=O)(=O)c3cccc4ccccc34)ccc2C1`, for which the Activity in test [1] came out at 78%. The same molecule showed a Ki in [9] of 276 nM.
